Test results published in ChEMBL document CHEMBL4351005, “Human constitutive androstane receptor agonist DL5016: A novel sensitizer for cyclophosphamide-based chemotherapies” (Eur J Med Chem, 2019).
Converted amounts (≈) assume the structure as drawn.

What was measured:
[1] = molecular target: T1, Nuclear receptor subfamily 1 group I member 3 (Homo sapiens, UniProt Q14994); assay: Agonist activity at human constitutive androstane receptor expressed in HepG2 cells co-expressing CYP2B6 incubated for 23 hrs by One-Glo luciferase reporter gene assay; type: cell-based
T1 sequence (Q14994 whole entry): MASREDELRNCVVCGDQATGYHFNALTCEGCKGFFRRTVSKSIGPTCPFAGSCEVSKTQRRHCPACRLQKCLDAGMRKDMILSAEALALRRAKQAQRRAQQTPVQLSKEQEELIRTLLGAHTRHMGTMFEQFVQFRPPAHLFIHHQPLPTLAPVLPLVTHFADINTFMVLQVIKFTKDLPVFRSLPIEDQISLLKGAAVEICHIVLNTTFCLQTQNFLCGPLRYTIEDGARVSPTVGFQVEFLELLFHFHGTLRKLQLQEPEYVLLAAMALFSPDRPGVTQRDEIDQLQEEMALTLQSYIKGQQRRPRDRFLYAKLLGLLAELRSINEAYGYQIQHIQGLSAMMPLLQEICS
Summary of the method: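 HepG2-CYP2B6-hCAR stable reporter cells, 2,500/well, attached 5 h at 37 °C/5% CO₂. Compounds in DMSO, 16 final concentrations from 6.41 pM to 92 μM (1:3 steps), with PK11195 at 0.75 μM final; final DMSO 0.46%. After 23 h, viability read by CellTiter-Fluor (ex 405/em 540 nm), then ONE-Glo luminescence (30 min, RT) in RLU.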

[2] = molecular target: T1, Nuclear receptor subfamily 1 group I member 3; assay: Ratio of Emax to EC50 for human constitutive androstane receptor expressed in HepG2 cells co-expressing CYP2B6
[3] = molecular target: T1, Nuclear receptor subfamily 1 group I member 3; assay: Agonist activity at human constitutive androstane receptor expressed in HepG2 cells co-expressing CYP2B6 at 1 uM incubated for 23 hrs by One-Glo luciferase reporter gene assay; type: cell-based; conditions: hepg2, 23 h
[4] = molecular target: T2, Nuclear receptor subfamily 1 group I member 2 (Homo sapiens, UniProt O75469); assay: Agonist activity at human PXR expressed in HepG2 cells co-expressing CYP2B6 at 1 uM incubated for 23 hrs by One-Glo luciferase reporter gene assay; type: cell-based; conditions: hepg2, 23 h
T2 sequence (O75469 whole entry): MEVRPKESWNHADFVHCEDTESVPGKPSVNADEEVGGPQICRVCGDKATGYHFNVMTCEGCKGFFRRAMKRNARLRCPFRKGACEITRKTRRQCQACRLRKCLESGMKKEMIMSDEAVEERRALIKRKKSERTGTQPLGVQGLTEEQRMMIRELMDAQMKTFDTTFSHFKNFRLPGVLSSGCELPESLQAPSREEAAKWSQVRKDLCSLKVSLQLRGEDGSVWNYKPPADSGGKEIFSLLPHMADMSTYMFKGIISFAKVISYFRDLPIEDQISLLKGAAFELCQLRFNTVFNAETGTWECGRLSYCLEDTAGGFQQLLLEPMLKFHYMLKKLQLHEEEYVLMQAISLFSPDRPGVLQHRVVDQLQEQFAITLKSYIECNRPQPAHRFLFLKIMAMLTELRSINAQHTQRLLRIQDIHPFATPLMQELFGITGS

[5] = molecular target: T1, Nuclear receptor subfamily 1 group I member 3; assay: Induction of constitutive - androstane receptor in human primary hepatocytes assessed as upregulation of CYP2B6 mRNA expression measured after 24 hrs by RT-PCR analysis; type: cell-based
Summary of the method: (§1)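 Primary human hepatocytes (donors HL-#131 and #133), viability >90%, 0.75×10⁶ cells/well, Matrigel overlay 0.25 mg/mL. Dosed 36 h post-seeding at 0.1, 0.5 and 1 μM (vehicle 0.1% DMSO; rifampin 10 μM reference) for 24 h. RT-PCR fold over control = 2^ΔΔCt versus GAPDH; mean ± SD, three independent experiments.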

[6] = molecular target: T1, Nuclear receptor subfamily 1 group I member 3; assay: Induction of constitutive androstane receptor in human primary hepatocytes assessed as upregulation of CYP3A4 mRNA expression measured after 24 hrs by RT-PCR analysis; type: cell-based; summary of the method: as §1
[7] = molecular target: T1, Nuclear receptor subfamily 1 group I member 3; assay: Induction of adenoviral enhanced yellow fluorescent protein tagged constitutive androstane receptor translocation from cytoplasm to nucleus in human primary hepatocytes at 1 uM measured after 8 hrs by DAPI staining based fluorescent microscopic analysis; type: cell-based
Summary of the method: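 Hepatocytes (60,000/well, collagen plates) infected overnight with Ad/EYFP-hCAR (3 μL/mL), then treated 8 h at 1 μM; controls 0.1% DMSO, phenobarbital 1 mM. Cells PFA-fixed and DAPI-stained; five images per well. Translocation % = cells with ≥50% nuclear overlap with EYFP-hCAR ÷ EYFP-positive cells; mean ± SD of five images.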

[8] = Stability of compound; type: physicochemical
[9] = Aqueous solubility of compound measured after 6 hrs by reverse phase HPLC analysis; type: physicochemical; conditions: water
Summary of the method: (§2)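 6 mg solid in 1 mL water or PBS (pH 7.4), shaken 6 h at 25 °C, centrifuged, and the supernatant filtered. Filtrate quantified by C18 reverse-phase HPLC: water-acetonitrile-triethylamine 30:70:0.01, 1 mL/min, UV 312 nm. Standard curve from solutions of known concentration.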

[10] = Aqueous solubility of the compound in phosphate buffer at pH 7.4 measured after 6 hrs by reverse phase HPLC analysis; type: physicochemical; conditions: pH 7.4, 6 h; summary of the method: as §2
[11] = Lipophilicity, logP of compound; type: physicochemical; conditions: octanol/water
SUD4 [12] = assay: Potentiation of cyclophospamide/doxorubicin/vincristine/prednisone induced cytotoxicity against human SUDHL4 cells co-cultured with human primary hepatocytes assessed as reduction in cell viability after 24 hrs; type: functional, cell-based
Summary of the method: (§3)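 Hepatocytes pretreated 24 h with 1 μM test agent or 0.1% DMSO. 0.5×10⁶ SU-DHL-4 cells then added in membrane inserts (Williams' E). Co-cultures exposed with or without CHOP (5, 100, 500 μM; time course at 100 μM), plus or minus 1 μM agent. Viability by trypan blue exclusion at 24 h or set times, as % of vehicle; three independent measurements.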

SUD4 [13] = assay: Potentiation of cyclophospamide/doxorubicin/vincristine/prednisone induced cytotoxicity against human SUDHL4 cells co-cultured with human primary hepatocytes assessed as reduction in cell viability at 1 uM; type: functional, cell-based; conditions: TDE = time-dependent effect; summary of the method: as §3
[14] = molecular target: T1, Nuclear receptor subfamily 1 group I member 3; assay: Induction of constitutive - androstane receptor in human primary hepatocytes assessed as upregulation of CYP2B6 protein expression measured after 72 hrs by Western blot analysis; type: cell-based
Summary of the method: (§4)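 Hepatocytes from donors #131 and #133, dosed 36 h after seeding at 0.1, 0.5 and 1 μM (0.1% DMSO vehicle) for 72 h. Homogenate proteins run on 4–12% SDS-PAGE and immunoblotted: anti-CYP2B6 1:200, anti-CYP3A4 1:5000, β-actin 1:50,000 loading control. HRP secondaries, ECL detection.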

[15] = molecular target: T1, Nuclear receptor subfamily 1 group I member 3; assay: Induction of constitutive androstane receptor in human primary hepatocytes assessed as upregulation of CYP3A4 protein expression measured after 72 hrs by Western blot analysis; type: cell-based; summary of the method: as §4
SUD4 [16] = assay: Antiproliferative activity against human SUDHL4 cells co-cultured with human primary hepatocytes assessed as reduction in cell viability at 1 uM after 24 hrs; type: cell-based; conditions: sud4, 24 h; summary of the method: as §3
[17] = molecular target: T1, Nuclear receptor subfamily 1 group I member 3; assay: Induction of constitutive - androstane receptor in human primary hepatocytes assessed as upregulation of CYP2B6 mRNA expression at 0.5 to 5 uM after 24 hrs by RT-PCR analysis; type: cell-based
[18] = molecular target: T1, Nuclear receptor subfamily 1 group I member 3; assay: Induction of constitutive - androstane receptor in human primary hepatocytes assessed as upregulation of CYP3A4 mRNA expression at 0.5 to 5 uM after 24 hrs by RT-PCR analysis; type: cell-based

Row | EC50 [1] [nM] | Ratio [2] | Activity [3] | Structure (SMILES) | other results
1 | 3200 | 1.1 µM⁻¹ |  | Clc1ccc(-c2nc3sccn3c2CNCCc2ccc(Br)cc2)cc1 | 
2 | 650 | 4.3 µM⁻¹ | Active | Clc1ccc(CCNCc2c(-c3ccc(Cl)cc3)nc3sccn23)cc1 | Activity [4]: Active
3 | 9200 | 0.42 µM⁻¹ |  | Clc1ccc(-c2nc3sccn3c2CNCc2ccccc2)cc1 | 
4 | 2700 | 1.4 µM⁻¹ |  | Clc1ccc(-c2nc3sccn3c2CNCCc2c[nH]c3ccccc23)cc1 | 
5 | 1900 | 1.9 µM⁻¹ | Active | c1ccc(CCNCc2c(-c3ccc4ccccc4c3)nc3sccn23)cc1 | 
6 | 2100 | 1.4 µM⁻¹ |  | Fc1ccc(CCNCc2c(-c3ccc(Cl)cc3)nc3sccn23)cc1 | 
7 | 10000 | 0.36 µM⁻¹ |  | Oc1ccc(CCNCc2c(-c3ccc(Cl)cc3)nc3sccn23)cc1 | 
8 | 400 | 7 µM⁻¹ | Active | Clc1ccc(-c2nc3sccn3c2CNCCc2ccc(Cl)c(Cl)c2)cc1 | Activity [4]: Active
9 | 740 | 3.9 µM⁻¹ | Active | Clc1ccc(-c2nc3sccn3c2CNCCc2ccccc2)cc1 | Activity [4]: Active
10 | 1500 | 2.4 µM⁻¹ | Active | Clc1ccc(CCNCc2c(-c3ccc4ccccc4c3)nc3sccn23)cc1Cl | Activity [4]: Active
11 | 240 | 12 µM⁻¹ | Active | Clc1ccc(CCNCc2c(-c3ccccc3)nc3sccn23)cc1Cl | 
12 | 2800 | 1.1 µM⁻¹ |  | Clc1ccc(-c2nc3sccn3c2CNCCc2cccc(Cl)c2)cc1 | 

Continued, compound first:

Row | Structure (SMILES) | EC50 [1] [nM] | Ratio [2] | Activity [3] | other results
13 | COc1ccc(-c2nc3sccn3c2CNCCc2ccc(Cl)c(Cl)c2)cc1 | 670 | 4.3 µM⁻¹ |  | 
14 | CN(CCc1ccc(Cl)c(Cl)c1)Cc1c(-c2ccc(Cl)cc2)nc2sccn12 | 1100 | 2.1 µM⁻¹ |  | 
15 | Cc1cn2c(CNCCc3ccc(Cl)c(Cl)c3)c(-c3ccc(Cl)cc3)nc2s1 | 2200 | 1.4 µM⁻¹ |  | 
16 | CC(C)(C)c1ccc(-c2nc3sccn3c2CNCCc2ccc(Cl)c(Cl)c2)cc1 | 10000 | 0.74 µM⁻¹ |  | 
17 | Clc1ccc(-c2nc3sccn3c2CNc2ccc3ccccc3c2)cc1 | 63000 | 0.22 µM⁻¹ |  | 
18 | FC(F)(F)c1ccc(-c2nc3sccn3c2CNCCc2ccc(Cl)c(Cl)c2)cc1 | 2100 | 1.7 µM⁻¹ |  | 
19 | Clc1cccc(-c2nc3sccn3c2CNCCc2ccc(Cl)c(Cl)c2)c1 | 930 | 3.4 µM⁻¹ |  | 
20 | c1ccc2c(c1)CC(NCc1c(-c3ccc4ccccc4c3)nc3occn13)C2 | 660 | 7.4 µM⁻¹ |  | Activity [5]: Dose-dependent effect; Activity [6]: Active; Activity [7]: Active; Stability [8]: Stable; solubility [9]: 18 µg/mL (≈ 47.4 µM); solubility [10]: 17 µg/mL (≈ 44.8 µM); logP [11]: 4.62; Activity (SUD4 [12]): Dose-dependent effect; Activity (SUD4 [13]): Tde; Activity [14]: Dose-dependent effect; Activity [15]: Dose-dependent effect; Activity (SUD4 [16]): Non-Toxic
21 | Clc1ccc(-c2nc3sccn3c2/C=N/OCc2ccc(Cl)c(Cl)c2)cc1 |  |  | Active | Activity [5]: Dose-dependent effect; Activity [6]: Active; Activity [7]: Active; logP [11]: 7.26; Activity [4]: Active; Activity [14]: Dose-dependent effect; Activity [15]: Active
22 | Clc1ccc(-c2nc3sccn3c2COCCc2ccc(Cl)c(Cl)c2)cc1 | 190 | 13 µM⁻¹ | Active | Activity [4]: Active
23 | Clc1ccc(-c2nc3sccn3c2CNC2Cc3ccccc3C2)cc1 | 460 | 7.4 µM⁻¹ | Active | Activity [4]: Active
24 | Clc1ccc(CCNCc2c(-c3ccc(Br)cc3)nc3sccn23)cc1Cl | 560 | 4.6 µM⁻¹ |  | 
25 | Clc1ccc(-c2nc3occn3c2CNCCc2ccc(Cl)c(Cl)c2)cc1 | 1300 | 2.3 µM⁻¹ |  | 
26 | c1ccc2c(c1)CC(NCc1c(-c3ccc4ccccc4c3)nc3sccn13)C2 | 1600 | 2.4 µM⁻¹ | Active | Activity [4]: Active
27 | CCc1nc2sccn2c1CNCCc1ccc(Cl)c(Cl)c1 | 8700 | 0.37 |  | 
28 | Fc1ccc(-c2nc3sccn3c2CNCCc2ccc(Cl)c(Cl)c2)cc1 | 150 | 18 µM⁻¹ | Active | 
29 | Cc1ccc(-c2nc3sccn3c2CNCCc2ccc(Cl)c(Cl)c2)cc1 | 440 | 6.1 µM⁻¹ |  | 
30 | Clc1ccc(-c2nc3sccn3c2/C=N/CCc2ccc(Cl)c(Cl)c2)cc1 | 54000 | 0.13 µM⁻¹ |  | Activity [17]: Not Active; Activity [18]: Not Active
31 | Clc1ccc(-c2nc3ncccn3c2CNCCc2ccc(Cl)c(Cl)c2)cc1 | 920 | 3 µM⁻¹ |  | 
32 | O=C(NCCc1ccc(Cl)c(Cl)c1)c1c(-c2ccc(Cl)cc2)nc2sccn12 | 1100 | 2.4 µM⁻¹ |  | 
33 | N#Cc1ccc(-c2nc3sccn3c2CNCCc2ccc(Cl)c(Cl)c2)cc1 | 1500 | 1.9 µM⁻¹ |  | 
